Among the data in ChEMBL document CHEMBL3244396, “Synthesis and antileukemic activity of 5-substituted 2,3-dihydro-6,7-bis(hydroxymethyl)-1H-pyrrolizine diesters” (J Med Chem, 1977) are EC50, Activity and T/C values, retold here.

In brackets after ≈: the same amount, converted by molar mass.

A short description of data set [1]: Cytotoxicity against human 9KB cells treated as ethanol solution. It is filed as functional. Conditions: read-out: ED50 (the source's name). The essentials:
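Compound applied as an ethanol solution; activity read out as ED50 under the general screening protocol.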

In data set [2] the test system is L1210. The data set can be described thus: Antileukemic activity against mouse L1210 cells allografted in female BDF1 mouse assessed as change in body weight at 50 mg/kg, ip administered daily for 9 days as Klucel suspension starting 24 hrs after tumor inoculation. It is filed as functional. Conditions: route intraperitoneal. The essentials:
(§1)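 Ascitic fluid carrying L1210 cells was inoculated ip. Compound was given ip as a Klucel (hydroxypropylcellulose) suspension in nine daily doses, starting 24 h after inoculation. Body-weight difference (treated minus control) was recorded on day 5. Survival was scored as %T/C of mean survival time.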

For data set [3], the system named is L1210. The data set can be described thus: Antileukemic activity against mouse L1210 cells allografted in female BDF1 mouse assessed as change in body weight at 100 mg/kg, ip administered daily for 9 days as Klucel suspension starting 24 hrs after tumor inoculation. The data set is classed as functional. Conditions: route intraperitoneal. In outline: as §1
Data set [4] deals with L1210. The data set can be described thus: Antileukemic activity against mouse L1210 cells allografted in female BDF1 mouse assessed as change in body weight at 200 mg/kg, ip administered daily for 9 days as Klucel suspension starting 24 hrs after tumor inoculation. It is filed as functional. Conditions: route intraperitoneal. In outline:
as §1

The subject of data set [5] is L1210. As to the kind of experiment: Antileukemic activity against mouse L1210 cells allografted in female BDF1 mouse assessed as host mean survival time at 200 mg/kg, ip administered daily for 9 days as Klucel suspension starting 24 hrs after tumor inoculation relative to control. It is filed as functional. Conditions: route intraperitoneal. In outline:
(§2)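 L1210 leukemia given as an ascitic fluid cell inoculum, ip, to mice of the strain and sex in each line. Test material was given ip for nine daily doses starting 24 h after inoculation, in a Klucel (hydroxypropylcellulose) suspension. Read-out is mean survival time as %T/C versus controls, with >125 taken as significant.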

The test system of data set [6] is L1210. The data set can be described thus: Antileukemic activity against mouse L1210 cells allografted in female BDF1 mouse assessed as host mean survival time at 100 mg/kg, ip administered daily for 9 days as Klucel suspension starting 24 hrs after tumor inoculation relative to control. It is filed as functional. Conditions: route intraperitoneal. The essentials:
as §2

Data set [7] concerns L1210. The data set can be described thus: Antileukemic activity against mouse L1210 cells allografted in female BDF1 mouse assessed as host mean survival time at 50 mg/kg, ip administered daily for 9 days as Klucel suspension starting 24 hrs after tumor inoculation relative to control. It is filed as functional. Conditions: route intraperitoneal. In outline: as §2
The test system of data set [8] is Mus musculus. The data set can be described thus: Toxicity in female BDF1 mouse allografted with mouse L1210 cells assessed as animal survival at 200 mg/kg, ip administered daily for 9 days as Klucel suspension starting 24 hrs after tumor inoculation measured on fifth day. The data set is classed as organism-based. Conditions: in vivo. Also noted: dose 200 mg/kg, route intraperitoneal. The essentials: (§3)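 L1210 leukemia passaged as ascitic fluid and inoculated ip. Test agent given ip as a Klucel (hydroxypropylcellulose) suspension, nine daily doses starting 24 h after tumor inoculation. Acute toxicity read as toxicity-day survivors per group (out of 6), recorded on day 5. Animal weight difference T − C was also recorded. Follows NCI screening protocols.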

Data set [9] relates to Mus musculus. The data set can be described thus: Toxicity in female BDF1 mouse allografted with mouse L1210 cells assessed as animal survival at 50 mg/kg, ip administered daily for 9 days as Klucel suspension starting 24 hrs after tumor inoculation measured on fifth day. The data set is classed as organism-based. Also noted: dose 50 mg/kg, route intraperitoneal. Conditions: in vivo. The essentials:
as §3

For data set [10], the system named is P388. The data set can be described thus: Antitumor activity against mouse P388 cells allografted in female CDF1 mouse assessed as disease cures by measuring 30-days host survival at 25 mg/kg, ip administered daily for 9 days as Klucel suspension starting 24 hrs after tumor inoculation relative to control. It is filed as functional. Conditions: route intraperitoneal. The essentials:
(§4)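 P388 leukemia given as an ascitic fluid cell inoculum, ip, to mice of the strain and sex in each line. Nine daily ip doses were given in a Klucel (hydroxypropylcellulose) suspension, starting 24 h after inoculation. Read-out is median survival time as %T/C, with >125 taken as significant; a "cure" means 30-day survival.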

The test system of data set [11] is P388. As to the kind of experiment: Antitumor activity against mouse P388 cells allografted in female CDF1 mouse assessed as disease cures by measuring 30-days host survival at 12.5 mg/kg, ip administered daily for 9 days as Klucel suspension starting 24 hrs after tumor inoculation relative to control. It is filed as functional. Conditions: route intraperitoneal. The essentials:
as §4

Data set [12] deals with Mus musculus. The data set can be described thus: Toxicity in female CDF1 mouse allografted with mouse P388 cells assessed as animal survival at 100 mg/kg, ip administered daily for 9 days as Klucel suspension starting 24 hrs after tumor inoculation. It is filed as organism-based. Also noted: dose 100 mg/kg, route intraperitoneal. Conditions: in vivo. In outline: (§5)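 P-388 leukemia ascitic fluid inoculated ip. Compound given ip as a suspension in Klucel (hydroxypropylcellulose), once daily for nine doses beginning 24 h post-inoculation. Acute toxicity assessed as toxicity-day survivors per group. Survival was followed up to 30 days, with 30-day survival counted as "cure". Follows NCI screening protocols.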

For data set [13], the system named is Mus musculus. As to the kind of experiment: Toxicity in female CDF1 mouse allografted with mouse P388 cells assessed as animal survival at 50 mg/kg, ip administered daily for 9 days as Klucel suspension starting 24 hrs after tumor inoculation. The data set is classed as organism-based. Also noted: dose 50 mg/kg, route intraperitoneal. Conditions: in vivo. In outline:
as §5

Data set [14] deals with Mus musculus. The data set can be described thus: Toxicity in female CDF1 mouse allografted with mouse P388 cells assessed as animal survival at 25 mg/kg, ip administered daily for 9 days as Klucel suspension starting 24 hrs after tumor inoculation. It is filed as organism-based. Further details: dose 25 mg/kg, route intraperitoneal. Conditions: in vivo. The essentials: as §5

Data set [15] has as its system Mus musculus. As to the kind of experiment: Toxicity in female CDF1 mouse allografted with mouse P388 cells assessed as animal survival at 12.5 mg/kg, ip administered daily for 9 days as Klucel suspension starting 24 hrs after tumor inoculation. It is filed as organism-based. Also noted: dose 12.5 mg/kg, route intraperitoneal. Conditions: in vivo. The essentials:
as §5

The test system of data set [16] is P388. The data set can be described thus: Antitumor activity against mouse P388 cells allografted in female CDF1 mouse assessed as change in body weight at 12.5 mg/kg, ip administered daily for 9 days as Klucel suspension starting 24 hrs after tumor inoculation. It is filed as functional. Conditions: route intraperitoneal. The essentials: (§6)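 Ascitic fluid carrying P388 cells was inoculated ip. Compound was given ip in nine daily doses, starting 24 h after inoculation, in Klucel (hydroxypropylcellulose) suspension or in saline with Tween-80. Body-weight difference (treated minus control) was recorded on day 5. Survival was scored as %T/C of median survival time, and 30-day survival counted as cure.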

The subject of data set [17] is P388. The data set can be described thus: Antitumor activity against mouse P388 cells allografted in female CDF1 mouse assessed as change in body weight at 25 mg/kg, ip administered daily for 9 days as Klucel suspension starting 24 hrs after tumor inoculation. It is filed as functional. Conditions: route intraperitoneal. In outline:
as §6

Data set [18] deals with P388. As to the kind of experiment: Antitumor activity against mouse P388 cells allografted in female CDF1 mouse assessed as change in body weight at 50 mg/kg, ip administered daily for 9 days as Klucel suspension starting 24 hrs after tumor inoculation. The data set is classed as functional. Conditions: route intraperitoneal. The essentials:
as §6

In data set [19] the test system is P388. The data set can be described thus: Antitumor activity against mouse P388 cells allografted in female CDF1 mouse assessed as change in body weight at 100 mg/kg, ip administered daily for 9 days as Klucel suspension starting 24 hrs after tumor inoculation. The data set is classed as functional. Conditions: route intraperitoneal. The essentials: as §6
Data set [20] has as its system P388. The data set can be described thus: Antitumor activity against mouse P388 cells allografted in female CDF1 mouse assessed as change in body weight at 200 mg/kg, ip administered daily for 9 days as Klucel suspension starting 24 hrs after tumor inoculation. The data set is classed as functional. Conditions: route intraperitoneal. In outline: as §6
The subject of data set [21] is P388. The data set can be described thus: Antitumor activity against mouse P388 cells allografted in female CDF1 mouse assessed as disease cures by measuring 30-days host survival at 200 mg/kg, ip administered daily for 9 days as Klucel suspension starting 24 hrs after tumor inoculation relative to control. It is filed as functional. Conditions: route intraperitoneal. In outline: as §4

The subject of data set [22] is P388. As to the kind of experiment: Antitumor activity against mouse P388 cells allografted in female CDF1 mouse assessed as disease cures by measuring 30-days host survival at 100 mg/kg, ip administered daily for 9 days as Klucel suspension starting 24 hrs after tumor inoculation relative to control. The data set is classed as functional. Conditions: route intraperitoneal. The essentials: as §4

Data set [23] deals with P388. As to the kind of experiment: Antitumor activity against mouse P388 cells allografted in female CDF1 mouse assessed as disease cures by measuring 30-days host survival at 50 mg/kg, ip administered daily for 9 days as Klucel suspension starting 24 hrs after tumor inoculation relative to control. Conditions: route intraperitoneal. The data set is classed as functional. In outline:
as §4

The term T/C denotes the ratio of treated to control. In the case of `CNC(=O)OCc1c(COC(=O)NC)c(-c2ccc(OC)cc2)n2c1CCC2`, the EC50 in data set [1] was found to be 21 µg/mL (≈ 54.2 µM). Besides, the Activity in [2] is -2.3 g; in data set [3], -4.8 g; in data set [4] it was -5 g; in [8] it was “Non-toxic”; in data set [9] it was “Non-toxic”; in [12] it was “Non-toxic”. Also, the Activity result is recorded as “Non-toxic” in data set [13]; “Non-toxic” in [14]; “Non-toxic” in data set [15]; -3.2 g in [16]; -3.3 g in data set [17]; -4 g in data set [18]. The Activity in [19] is -3.7 g; in [20] it was -3.6 g. The T/C turned out to be 98% in data set [5]; 117% in [6]; 109% in data set [7]; 132% in data set [10]; 132% in [11]; 55% in data set [21]. Further, the T/C is reported as 129% in [22] and 131% in [23].
